According to ChEMBL document CHEMBL4673214, “Synthesis and antibacterial bioactivities of cationic deacetyl linezolid amphiphiles” (Eur J Med Chem, 2018):

How the values were obtained:
[1] = Hemolytic activity in sheep RBC incubated for 1 hr; assay type: ADME, cell-based, Ovis aries, Erythrocyte; settings: sheep red blood cells (erythrocytes)
Method in brief: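 Sheep RBCs were resuspended at 5% in PBS and mixed 3:1 with serial dilutions (2560 to 5 µg/mL, pre-mixing levels), then incubated 1 h at 37 °C. After centrifugation, supernatant A540 was read. Hemolysis % was calculated as (A−A0)/(Atotal−A0)×100, with untreated RBCs as 0% and 0.1% Triton X-100 as total lysis.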

[2] = test system: Enterobacteriaceae; test: Antibacterial activity against NDM1 producing carbapenem-resistant Enterobacteriaceae clinical isolate 10 assessed as reduction in bacterial growth incubated for 16 to 20 hrs by CLSI-based broth microdilution method; assay type: functional; settings: time 16-20 hrs
Method in brief: (§1)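 Clinical isolates tested by broth microdilution in cation-adjusted Mueller-Hinton broth. Cultures grown 4-6 h (~10^8 CFU/mL) were diluted to ~10^6 CFU/mL and mixed 1:1 with compound serial dilutions made from 256 down to 0.5 µg/mL (pre-mixing). Plates held at 37 °C for 16-20 h, then read for growth. Each concentration run in duplicate, whole experiment at least twice.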

[3] = test system: Enterobacteriaceae; test: Antibacterial activity against NDM1 producing carbapenem-resistant Enterobacteriaceae clinical isolate 8 assessed as reduction in bacterial growth incubated for 16 to 20 hrs by CLSI-based broth microdilution method; assay type: functional; settings: time 16-20 hrs; method in brief: as §1
[4] = test system: Enterobacteriaceae; test: Antibacterial activity against NDM1 producing carbapenem-resistant Enterobacteriaceae clinical isolate 7 assessed as reduction in bacterial growth incubated for 16 to 20 hrs by CLSI-based broth microdilution method; assay type: functional; settings: time 16-20 hrs; method in brief: as §1
[5] = test system: Enterobacteriaceae; test: Antibacterial activity against NDM1 producing carbapenem-resistant Enterobacteriaceae clinical isolate 6 assessed as reduction in bacterial growth incubated for 16 to 20 hrs by CLSI-based broth microdilution method; assay type: functional; settings: time 16-20 hrs; method in brief: as §1
[6] = test system: Enterobacteriaceae; test: Antibacterial activity against NDM1 producing carbapenem-resistant Enterobacteriaceae clinical isolate 5 assessed as reduction in bacterial growth incubated for 16 to 20 hrs by CLSI-based broth microdilution method; assay type: functional; settings: time 16-20 hrs; method in brief: as §1
[7] = test system: Enterobacteriaceae; test: Antibacterial activity against NDM1 producing carbapenem-resistant Enterobacteriaceae clinical isolate 4 assessed as reduction in bacterial growth incubated for 16 to 20 hrs by CLSI-based broth microdilution method; assay type: functional; settings: time 16-20 hrs; method in brief: as §1
[8] = test system: Enterobacteriaceae; test: Antibacterial activity against NDM1 producing carbapenem-resistant Enterobacteriaceae clinical isolate 3 assessed as reduction in bacterial growth incubated for 16 to 20 hrs by CLSI-based broth microdilution method; assay type: functional; settings: time 16-20 hrs; method in brief: as §1
[9] = test system: Enterobacteriaceae; test: Antibacterial activity against NDM1 producing carbapenem-resistant Enterobacteriaceae clinical isolate 2 assessed as reduction in bacterial growth incubated for 16 to 20 hrs by CLSI-based broth microdilution method; assay type: functional; settings: time 16-20 hrs; method in brief: as §1
[10] = test system: Enterobacteriaceae; test: Antibacterial activity against NDM1 producing carbapenem-resistant Enterobacteriaceae clinical isolate 1 assessed as reduction in bacterial growth incubated for 16 to 20 hrs by CLSI-based broth microdilution method; assay type: functional; settings: time 16-20 hrs; method in brief: as §1
[11] = test system: Klebsiella pneumoniae; test: Antibacterial activity against carbapenem-resistant Klebsiella pneumoniae clinical isolate 10 assessed as reduction in bacterial growth incubated for 16 to 20 hrs by CLSI-based broth microdilution method; assay type: functional; settings: time 16-20 hrs; method in brief: as §1
[12] = test system: Klebsiella pneumoniae; test: Antibacterial activity against carbapenem-resistant Klebsiella pneumoniae clinical isolate 9 assessed as reduction in bacterial growth incubated for 16 to 20 hrs by CLSI-based broth microdilution method; assay type: functional; settings: time 16-20 hrs; method in brief: as §1
[13] = test system: Klebsiella pneumoniae; test: Antibacterial activity against carbapenem-resistant Klebsiella pneumoniae clinical isolate 8 assessed as reduction in bacterial growth incubated for 16 to 20 hrs by CLSI-based broth microdilution method; assay type: functional; settings: time 16-20 hrs; method in brief: as §1
[14] = test system: Klebsiella pneumoniae; test: Antibacterial activity against carbapenem-resistant Klebsiella pneumoniae clinical isolate 7 assessed as reduction in bacterial growth incubated for 16 to 20 hrs by CLSI-based broth microdilution method; assay type: functional; settings: time 16-20 hrs; method in brief: as §1
[15] = test system: Klebsiella pneumoniae; test: Antibacterial activity against carbapenem-resistant Klebsiella pneumoniae clinical isolate 6 assessed as reduction in bacterial growth incubated for 16 to 20 hrs by CLSI-based broth microdilution method; assay type: functional; settings: time 16-20 hrs; method in brief: as §1
[16] = test system: Klebsiella pneumoniae; test: Antibacterial activity against carbapenem-resistant Klebsiella pneumoniae clinical isolate 5 assessed as reduction in bacterial growth incubated for 16 to 20 hrs by CLSI-based broth microdilution method; assay type: functional; settings: time 16-20 hrs; method in brief: as §1
[17] = test system: Klebsiella pneumoniae; test: Antibacterial activity against carbapenem-resistant Klebsiella pneumoniae clinical isolate 4 assessed as reduction in bacterial growth incubated for 16 to 20 hrs by CLSI-based broth microdilution method; assay type: functional; settings: time 16-20 hrs; method in brief: as §1
[18] = test system: Klebsiella pneumoniae; test: Antibacterial activity against carbapenem-resistant Klebsiella pneumoniae clinical isolate 3 assessed as reduction in bacterial growth incubated for 16 to 20 hrs by CLSI-based broth microdilution method; assay type: functional; settings: time 16-20 hrs; method in brief: as §1
[19] = test system: Klebsiella pneumoniae; test: Antibacterial activity against carbapenem-resistant Klebsiella pneumoniae clinical isolate 2 assessed as reduction in bacterial growth incubated for 16 to 20 hrs by CLSI-based broth microdilution method; assay type: functional; settings: time 16-20 hrs; method in brief: as §1
[20] = test system: Staphylococcus aureus; test: Antibacterial activity against methicillin-resistant Staphylococcus aureus clinical isolate 10 assessed as reduction in bacterial growth incubated for 16 to 20 hrs by CLSI-based broth microdilution method; assay type: functional; settings: time 16-20 hrs; method in brief: as §1
[21] = test system: Staphylococcus aureus; test: Antibacterial activity against methicillin-resistant Staphylococcus aureus clinical isolate 9 assessed as reduction in bacterial growth incubated for 16 to 20 hrs by CLSI-based broth microdilution method; assay type: functional; settings: time 16-20 hrs; method in brief: as §1
[22] = test system: Staphylococcus aureus; test: Antibacterial activity against methicillin-resistant Staphylococcus aureus clinical isolate 8 assessed as reduction in bacterial growth incubated for 16 to 20 hrs by CLSI-based broth microdilution method; assay type: functional; settings: time 16-20 hrs; method in brief: as §1
[23] = test system: Staphylococcus aureus; test: Antibacterial activity against methicillin-resistant Staphylococcus aureus clinical isolate 7 assessed as reduction in bacterial growth incubated for 16 to 20 hrs by CLSI-based broth microdilution method; assay type: functional; settings: time 16-20 hrs; method in brief: as §1
[24] = test system: Enterobacteriaceae; test: Antibacterial activity against NDM1 producing carbapenem-resistant Enterobacteriaceae clinical isolate 9 assessed as reduction in bacterial growth incubated for 16 to 20 hrs by CLSI-based broth microdilution method; assay type: functional; settings: time 16-20 hrs; method in brief: as §1
[25] = test system: Staphylococcus aureus; test: Antibacterial activity against methicillin-resistant Staphylococcus aureus clinical isolate 6 assessed as reduction in bacterial growth incubated for 16 to 20 hrs by CLSI-based broth microdilution method; assay type: functional; settings: time 16-20 hrs; method in brief: as §1
[26] = test system: Staphylococcus aureus; test: Antibacterial activity against methicillin-resistant Staphylococcus aureus clinical isolate 5 assessed as reduction in bacterial growth incubated for 16 to 20 hrs by CLSI-based broth microdilution method; assay type: functional; settings: time 16-20 hrs; method in brief: as §1
[27] = test system: Staphylococcus aureus; test: Antibacterial activity against methicillin-resistant Staphylococcus aureus clinical isolate 4 assessed as reduction in bacterial growth incubated for 16 to 20 hrs by CLSI-based broth microdilution method; assay type: functional; settings: time 16-20 hrs; method in brief: as §1
[28] = test system: Staphylococcus aureus; test: Antibacterial activity against methicillin-resistant Staphylococcus aureus clinical isolate 3 assessed as reduction in bacterial growth incubated for 16 to 20 hrs by CLSI-based broth microdilution method; assay type: functional; settings: time 16-20 hrs; method in brief: as §1
[29] = test system: Staphylococcus aureus; test: Antibacterial activity against methicillin-resistant Staphylococcus aureus clinical isolate 2 assessed as reduction in bacterial growth incubated for 16 to 20 hrs by CLSI-based broth microdilution method; assay type: functional; settings: time 16-20 hrs; method in brief: as §1
[30] = test system: Staphylococcus aureus; test: Antibacterial activity against methicillin-resistant Staphylococcus aureus clinical isolate 1 assessed as reduction in bacterial growth incubated for 16 to 20 hrs by CLSI-based broth microdilution method; assay type: functional; settings: time 16-20 hrs; method in brief: as §1
[31] = test system: Salmonella enterica; test: Antibacterial activity against Salmonella enterica ATCC 8387 assessed as reduction in bacterial growth incubated for 16 to 20 hrs by CLSI-based broth microdilution method; assay type: functional; settings: time 16-20 hrs
Method in brief: (§2)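 Broth microdilution following CLSI, in cation-adjusted Mueller-Hinton broth. Inoculum from a 4-6 h culture (~10^8 CFU/mL), diluted to ~10^6 CFU/mL. Water stocks were serially diluted in MHB (256 to 0.5 µg/mL) and mixed 1:1 with the inoculum. Plates ran 16-20 h at 37 °C. MIC was read visually. Each concentration was tested in duplicate, and the experiment was repeated at least twice.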

[32] = test system: Escherichia coli; test: Antibacterial activity against Escherichia coli ATCC 25922 assessed as reduction in bacterial growth incubated 16 to 20 hrs by CLSI-based broth microdilution method; assay type: functional; settings: time 16-20 hrs; method in brief: as §2
[33] = test system: Enterococcus faecalis; test: Antibacterial activity against Enterococcus faecalis ATCC 29212 assessed as reduction in bacterial growth incubated 16 to 20 hrs by CLSI-based broth microdilution method; assay type: functional; settings: time 16-20 hrs; method in brief: as §2
[34] = test system: Klebsiella pneumoniae; test: Antibacterial activity against carbapenem-resistant Klebsiella pneumoniae clinical isolate 1 assessed as reduction in bacterial growth incubated for 16 to 20 hrs by CLSI-based broth microdilution method; assay type: functional; settings: time 16-20 hrs; method in brief: as §1
[35] = test system: Staphylococcus aureus; test: Antibacterial activity against Staphylococcus aureus ATCC 29213 assessed as reduction in bacterial growth incubated for 16 to 20 hrs by CLSI-based broth microdilution method; assay type: functional; settings: time 16-20 hrs; method in brief: as §2
[36] = Solubility of the compound in water at room temperature; assay type: physicochemical; settings: buffer

CCCCCCCCCCCCCC[N+](C)(C)CC(=O)NC[C@H]1CN(c2ccc(N3CCOCC3)c(F)c2)C(=O)O1.[Cl-]
HC50 at 1 h [1]: 60 µg/mL
MIC [2]: 16 µg/mL
MIC [3]: 16 µg/mL
MIC [4]: 16 µg/mL
MIC [5]: 32 µg/mL
MIC [6]: 32 µg/mL
MIC [7]: 64 µg/mL
MIC [8]: 32 µg/mL
MIC [9]: > 64 µg/mL
MIC [10]: > 64 µg/mL
MIC [11]: 32 µg/mL
MIC [12]: 32 µg/mL
MIC [13]: 32 µg/mL
MIC [14]: 32 µg/mL
MIC [15]: 32 µg/mL
MIC [16]: 32 µg/mL
MIC [17]: 32 µg/mL
MIC [18]: 16 µg/mL
MIC [19]: 32 µg/mL
MIC [20]: 8 µg/mL
MIC [21]: 2 µg/mL
MIC [22]: 4 µg/mL
MIC [23]: 2 µg/mL
MIC [24]: 16 µg/mL
MIC [25]: 2 µg/mL
MIC [26]: 4 µg/mL
MIC [27]: 4 µg/mL
MIC [28]: 2 µg/mL
MIC [29]: 16 µg/mL
MIC [30]: 4 µg/mL
MIC [31]: 16 µg/mL
MIC [32]: 16 µg/mL
MIC [33]: 4 µg/mL
MIC [34]: 32 µg/mL
MIC [35]: 4 µg/mL
solubility [36]: Soluble
